NR2E3 ag-1: agonists of human nuclear receptor NR2E3 | inhibition of corepressor binding, % at 4.78 µM | hit rate 0.12% among 320,000 | GST-NR2E3/biotin-RetCOR TR-FRET, 1536-well | AID 2300 | Q9Y5X4;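 active = percent inhibition above the cutoff of mean plus 3 SD of all tested compounds, set per screening campaign, cut at about 20% in these data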;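 also: 0% = DMSO wells and 100% = biotin wells as full block of FRET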
Target sequence (Q9Y5X4 whole entry, looked up): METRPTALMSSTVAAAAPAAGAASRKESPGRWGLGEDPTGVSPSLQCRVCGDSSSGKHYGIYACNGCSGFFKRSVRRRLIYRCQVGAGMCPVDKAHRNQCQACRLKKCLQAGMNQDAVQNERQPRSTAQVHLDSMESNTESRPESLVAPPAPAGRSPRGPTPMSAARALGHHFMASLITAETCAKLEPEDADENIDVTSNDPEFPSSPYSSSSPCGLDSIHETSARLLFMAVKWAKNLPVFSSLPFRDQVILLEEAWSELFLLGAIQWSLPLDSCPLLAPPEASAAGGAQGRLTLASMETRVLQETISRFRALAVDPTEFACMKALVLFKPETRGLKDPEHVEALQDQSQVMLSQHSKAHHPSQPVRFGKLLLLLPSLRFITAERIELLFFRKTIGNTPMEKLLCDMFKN
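Material: NR2E3–RetCOR corepressor complex / Incubation: Compound–protein incubation for 5 h at 4 °C / Dosing: compound at 4.8 µM, single dose / Detection: time-resolved FRET / Benchmarks: high control biotin, low control 0.6% DMSO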
NR2E3 ag-2: agonists of human NR2E3 nuclear receptor; Q9Y5X4; CHO-S Gal4-NCOR/VP16-NR2E3 two-hybrid, luciferase; inhibition of corepressor binding, % at 3.98 µM; hit rate 0.35% among 360,000; AID 602229;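 active = inhibition above the mean of all tested compounds plus 3 SD, cut at about 70% in these data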;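 also: 0% = DMSO with NR2E3 transfected cells and 100% = cells lacking NR2E3 construct; higher means lower luciferase signal from less NR2E3 corepressor binding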
PG9 binder: binds the HIV-1 gp120 antibody PG9; TR-FRET gp120-PG9 antibody binding; inhibition, % at 6.7 µM; hit rate 0.43% among 360,000; in the data active = inhibition above about 8.5%
NR1D1 modulator: modulates human Rev-erb alpha binding to DNA; hit rate 0.79% among 370,000; P20393; AID 1259318; activity, % at 10 µM; Rev-erbα–FITC-DNA binding, fluorescence polarization, 90 min;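 active = activity above about 14%, limit read from the data; passing the limit was not always enough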;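 also: 0% = DMSO wells with 35 nM protein and 100% = DMSO wells with 750 nM protein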
Rev-erbA confirm: confirmation of modulators of human Rev-erb alpha DNA binding | Rev-erb alpha FITC-DNA binding, fluorescence polarization, 90 min | shares compounds with NR1D1 modulator | hit rate 61% among 3,000 | activation, % at 25 µM;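 active = activation at or above a set limit, or at least 3 SD above the negative control mean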;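 also: 0% = 35 nM protein with DMSO and 100% = 750 nM protein high control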
RORg counter: affects RORgamma DNA binding in a Rev-erb alpha counter-screen; AID 1259320; purified RORgamma protein-FITC-DNA binding, fluorescence polarization; IC50, µM; hit rate 8% among 910; shares compounds with NR1D1 modulator;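 active = Compounds whose fitted half-maximal concentration for disrupting protein-DNA binding is below 10 micromolar; the record names Rev-erb in its text, so the target is in doubt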
* marks the source's active call; other numbers are inactive results. The list is not random: actives were taken first. Their share in the collection is about 1.4%.

What do the screens show for `Cc1nonc1NC(=O)CSc1nc(C23CC4CC(CC(C4)C2)C3)nc2ccccc12`?
NR2E3 ag-1: 0; NR2E3 ag-2: -13; PG9 binder: 0; NR1D1 modulator: 30*; Rev-erbA confirm: 22*

What do the screens show for `COC(=O)c1c(NC(=S)NNS(=O)(=O)c2ccc(OC)cc2OC)sc2c1CCCCCC2`?
NR2E3 ag-2: 27; PG9 binder: 1; NR1D1 modulator: 32*; Rev-erbA confirm: 12

Results for COc1ccc(-c2cc(C3CCN(c4cc(Cl)nc(N)n4)CC3)[nH]n2)cc1 ?
NR2E3 ag-1: 2; NR2E3 ag-2: 26; PG9 binder: -2; NR1D1 modulator: 0

What do the screens show for `O=C(Nc1ccc2c(c1)C(=O)OC2)c1ccc(C(F)(F)F)cc1`?
NR2E3 ag-1: 4; NR2E3 ag-2: -1; PG9 binder: 8; NR1D1 modulator: -1

Results for Cc1ccc(NC(=S)NC(=O)c2ccccc2)cc1NC(=S)NC(=O)c1ccccc1 ?
NR2E3 ag-2: -16; PG9 binder: 6; NR1D1 modulator: 21*; Rev-erbA confirm: 1

How did COc1ccc2c(c1)c(=O)oc1cc(OCC(=O)NC3CCCCC3)ccc12 do in these assays?
NR2E3 ag-1: 2; NR2E3 ag-2: 7; PG9 binder: 4; NR1D1 modulator: -9

How did Cc1cc(C)n(CC(=O)Nc2ccc(N3CCOCC3)c(Cl)c2)c(=O)c1C#N do in these assays?
NR2E3 ag-1: 0; NR2E3 ag-2: -11; PG9 binder: -2; NR1D1 modulator: 5

Results for CCC(C)(C)C1CCc2c(sc(NC(=O)c3cccs3)c2C(N)=O)C1 (centres undefined) ?
NR2E3 ag-1: -6; NR2E3 ag-2: 2; PG9 binder: -1; NR1D1 modulator: 29*; Rev-erbA confirm: 16

Results for CN1CCS/C1=C/C=C1\SC(=S)N(CC(=O)O)C1=O ?
NR2E3 ag-1: -8; NR2E3 ag-2: 1; PG9 binder: -25; NR1D1 modulator: 302*; Rev-erbA confirm: 246*; RORg counter: >40

How did CC(C)C1=C2CCCCC2NC(=O)N1 (centres undefined) do in these assays?
NR2E3 ag-1: -2; NR2E3 ag-2: -7; PG9 binder: -3; NR1D1 modulator: 2

How did CCC(C)(C)NC(=O)/C=C/c1cccs1 do in these assays?
NR2E3 ag-1: -3; NR2E3 ag-2: -3; PG9 binder: -1; NR1D1 modulator: -3

How did COc1ccc(-c2nnc3ccc(SCC(=O)Nc4nccs4)nn23)cc1OC do in these assays?
NR2E3 ag-1: -1; NR2E3 ag-2: -13; PG9 binder: -1; NR1D1 modulator: 2

How did CC(C)(C)OC(=O)NNC(=S)NCc1ccc(Cl)cc1 do in these assays?
NR2E3 ag-1: -2; NR2E3 ag-2: -9; PG9 binder: 0; NR1D1 modulator: 3

What do the screens show for `Cc1ccc(-c2nc3n(n2)Cc2ccccc2-3)cc1`?
NR2E3 ag-1: 3; NR2E3 ag-2: -110; PG9 binder: 1; NR1D1 modulator: -1

Results for CCn1c(=NC(=O)c2cccc(N3C(=O)CCC3=O)c2)sc2c(C)ccc(OC)c21 ?
NR2E3 ag-1: -1; NR2E3 ag-2: -9; PG9 binder: 1; NR1D1 modulator: 6

How did O=C(Nc1ccc(F)cc1)Nc1cnccn1 do in these assays?
NR2E3 ag-1: -1; NR2E3 ag-2: 2; PG9 binder: 1; NR1D1 modulator: 9

How did NS(=O)(=O)c1ccc(CCNc2ccccc2[N+](=O)[O-])cc1 do in these assays?
NR2E3 ag-1: 1; NR2E3 ag-2: -37; PG9 binder: -1; NR1D1 modulator: 21*; Rev-erbA confirm: 13

What do the screens show for `Cc1ccc2nc(-c3ccc(NC(=O)CN4CCN(c5ccccn5)CC4)cc3)sc2c1`?
NR2E3 ag-1: -2; NR2E3 ag-2: -112; PG9 binder: 0; NR1D1 modulator: 21*; Rev-erbA confirm: 13

Results for Cc1noc(NS(=O)(=O)c2ccc(NC(=O)CSc3nc4c(cc3C#N)CCC4)cc2)c1C ?
NR2E3 ag-1: 3; NR2E3 ag-2: 8; PG9 binder: 0; NR1D1 modulator: 0

How did Cc1nc(SCC(=O)NCc2ccco2)c2c(C)c(C)sc2n1 do in these assays?
NR2E3 ag-1: 1; NR2E3 ag-2: 2; PG9 binder: -3; NR1D1 modulator: -2

Results for Cc1cc(NC(=O)CSc2nc3c(cc2C#N)CCCC3)no1 ?
NR2E3 ag-1: -1; NR2E3 ag-2: -82; PG9 binder: 0; NR1D1 modulator: 35*; Rev-erbA confirm: 26*

What do the screens show for `COc1cccc(C(=O)N=c2sc3c(C)ccc(OC)c3n2C)c1`?
NR2E3 ag-1: -1; NR2E3 ag-2: -95; PG9 binder: -1; NR1D1 modulator: 24*; Rev-erbA confirm: 5

Results for O=c1cc(-c2ccccc2)oc2cc(O)ccc12 ?
NR2E3 ag-2: -92; PG9 binder: 2; NR1D1 modulator: 2

How did COc1cccc(C(=O)n2ccc3ccc(-c4ccc5ccn(C(=O)c6cccc(OC)c6)c5c4)cc32)c1 do in these assays?
NR1D1 modulator: 44*; Rev-erbA confirm: 85*; RORg counter: inactive

What do the screens show for `CN1C(=O)N(C)c2ccc(Br)c3cccc1c23`?
NR2E3 ag-2: -39; PG9 binder: -2; NR1D1 modulator: 89*; Rev-erbA confirm: 81*; RORg counter: >40

What do the screens show for `O=c1c2ccccc2c(C=NCc2ccccn2)c(O)n1-c1ccccc1`?
NR2E3 ag-1: 2; NR2E3 ag-2: -8; PG9 binder: 1; NR1D1 modulator: 69*; Rev-erbA confirm: 20*

Results for CCOC(=O)C(=CNc1nc2ccc(C(=O)OCC)cc2s1)C(=O)OCC ?
NR2E3 ag-1: 5; NR2E3 ag-2: -10; PG9 binder: 1; NR1D1 modulator: 35*; Rev-erbA confirm: 19*

How did O=C(CNCC1CCCO1)N1CCN(S(=O)(=O)c2ccc3ccccc3c2)CC1 (centres undefined) do in these assays?
NR2E3 ag-1: -3; NR2E3 ag-2: 4; PG9 binder: 1; NR1D1 modulator: 8

What do the screens show for `Cc1ccccc1/C=C/c1cc[n+](C)cc1`?
NR2E3 ag-1: 1; NR2E3 ag-2: -9; PG9 binder: 0; NR1D1 modulator: -4

What do the screens show for `Cc1nc2c(cc1NC(=O)C(C)(C)C)nc(C)n2Cc1ccccc1`?
NR2E3 ag-1: -2; NR2E3 ag-2: -25; PG9 binder: -1; NR1D1 modulator: -9

Results for COc1ccc(C(=O)NC(=S)Nc2ccc3c(c2)Cc2ccccc2-3)cc1 ?
NR2E3 ag-1: 0; NR2E3 ag-2: 0; PG9 binder: 1; NR1D1 modulator: 24*; Rev-erbA confirm: 1

Source: PubChem (several laboratories)
